According to ChEMBL document CHEMBL1148385, “Synthesis and opioid activity of side-chain-to-side-chain cyclic dynorphin A-(1-11) amide analogues cyclized between positions 2 and 5. 1. Substitutions in position 3” (J Med Chem, 2004):
pEC50, pKi: −log10 of the molar value. Where a SMILES comes first, the peptide text is derived from it.

How the values were obtained:
[1] = target: T1, Kappa-type opioid receptor (Rattus norvegicus, UniProt P34975); experiment: Binding affinity towards Opioid receptor kappa 1 expressed in CHO cells was determined by using [3H]diprenorphine as radioligand; assay type: cell-based
Summary of the method: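 Competition binding at room temperature on CHO cells stably expressing cloned rat κ (radioligand [³H]diprenorphine, KD 0.45 nM), rat μ ([³H]DAMGO, KD 0.49 nM) or mouse δ ([³H]DPDPE, KD 1.76 nM) receptors. Peptidase inhibitors (10 μM bestatin, 30 μM captopril, 50 μM L-leucyl-L-leucine) and 3 mM Mg²⁺ present. Nonspecific binding defined with 10 μM Dyn A-(1–13)NH₂, DAMGO or DPDPE respectively. Logistic fit for IC50; Ki via Cheng–Prusoff; mean ± SEM, ≥3 assays.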

[2] = target: Mu-type opioid receptor (Rattus norvegicus, UniProt P33535); experiment: Binding affinity towards Opioid receptor mu 1 expressed in CHO cells was determined by using[3H]DAMGO as radioligand; assay type: cell-based
[3] = target: T1, Kappa-type opioid receptor; experiment: Inhibition of forskolin-stimulated adenylyl cyclase activity by compound in CHO cells expressing Opioid receptor kappa 1; assay type: functional, cell-based
Summary of the method: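 CHO cells stably expressing cloned rat κ receptor were incubated 40 min at 37 °C with 50 μM forskolin and various peptide concentrations. RO20-1724 (50 μM) and peptidase inhibitors (bestatin, captopril, L-leucyl-L-leucine) were present. [³H]cAMP was counted, with [¹⁴C]cAMP added for recovery correction and counts corrected for crossover. Mean ± SEM of 2–3 separate assays.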

[4] = target: Delta-type opioid receptor (Mus musculus, UniProt P32300); experiment: Binding affinity towards opioid receptor delta 1 expressed in CHO cells was determined by using [3H]DPDPE as radioligand; assay type: cell-based
Delta-type opioid receptor, sequence (P32300 whole entry): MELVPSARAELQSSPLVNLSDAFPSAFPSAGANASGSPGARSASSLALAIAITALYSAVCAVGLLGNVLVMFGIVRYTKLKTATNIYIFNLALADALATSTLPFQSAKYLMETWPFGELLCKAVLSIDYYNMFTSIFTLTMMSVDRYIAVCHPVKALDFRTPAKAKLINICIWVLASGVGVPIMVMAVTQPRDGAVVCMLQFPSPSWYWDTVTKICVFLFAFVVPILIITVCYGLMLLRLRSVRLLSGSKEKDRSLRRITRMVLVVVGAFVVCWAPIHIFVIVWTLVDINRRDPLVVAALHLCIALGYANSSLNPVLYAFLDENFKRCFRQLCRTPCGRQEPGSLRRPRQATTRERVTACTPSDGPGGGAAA

Mu-type opioid receptor, sequence (P33535 whole entry): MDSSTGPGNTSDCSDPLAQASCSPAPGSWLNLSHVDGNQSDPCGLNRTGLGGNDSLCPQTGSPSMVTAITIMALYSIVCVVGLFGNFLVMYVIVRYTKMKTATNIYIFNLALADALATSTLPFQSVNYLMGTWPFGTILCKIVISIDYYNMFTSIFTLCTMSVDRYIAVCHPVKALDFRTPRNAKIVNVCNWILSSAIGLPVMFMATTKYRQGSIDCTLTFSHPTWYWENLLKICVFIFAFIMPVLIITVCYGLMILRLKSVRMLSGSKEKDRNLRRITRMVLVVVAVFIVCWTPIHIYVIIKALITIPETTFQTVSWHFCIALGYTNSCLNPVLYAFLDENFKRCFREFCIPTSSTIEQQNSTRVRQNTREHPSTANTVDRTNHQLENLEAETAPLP
T1 sequence (P34975 whole entry): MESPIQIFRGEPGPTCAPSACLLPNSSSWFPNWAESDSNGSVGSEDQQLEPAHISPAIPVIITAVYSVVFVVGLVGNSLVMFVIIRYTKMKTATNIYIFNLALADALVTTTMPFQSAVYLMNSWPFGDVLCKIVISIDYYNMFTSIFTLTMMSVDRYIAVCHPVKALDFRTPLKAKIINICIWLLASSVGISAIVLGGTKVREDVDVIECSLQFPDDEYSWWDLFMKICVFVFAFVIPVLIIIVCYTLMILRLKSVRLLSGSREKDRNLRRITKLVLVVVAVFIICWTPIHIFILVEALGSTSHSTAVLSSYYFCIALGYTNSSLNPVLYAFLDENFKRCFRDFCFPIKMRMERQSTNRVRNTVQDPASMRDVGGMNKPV

| Compound | pKi [1] | pKi [2] | pEC50 [3] | pKi [4] |
| --- | --- | --- | --- | --- |
| CC[C@H](C)[C@H](NC(=O)[C@H](CCCN=C(N)N)NC(=O)[C@H](CCCN=C(N)N)NC(=O)[C@H](CC(C)C)NC(=O)[C@H](Cc1ccccc1)NC(=O)CNC(=O)CNC(=O)[C@@H](N)Cc1ccc(O)cc1)C(=O)N[C@@H](CCCN=C(N)N)C(=O)N1CCC[C@H]1C(=O)N[C@@H](CCCCN)C(N)=O | 9.85 | – | – | – |
| CC[C@H](C)[C@H](NC(=O)[C@H](CCCNC(=N)N)NC(=O)[C@H](CCCNC(=N)N)NC(=O)[C@H](CC(C)C)NC(=O)[C@H](Cc1ccccc1)NC(=O)[C@H](C)NC(=O)CNC(=O)[C@@H](N)Cc1ccc(O)cc1)C(=O)N[C@@H](CCCNC(=N)N)C(=O)N1CCC[C@H]1C(=O)N[C@@H](CCCCN)C(N)=O | 9.59 | 7.79 | – | – |
| CC[C@H](C)[C@H](NC(=O)[C@H](CCCNC(=N)N)NC(=O)[C@H](CCCNC(=N)N)NC(=O)[C@@H]1CNC(=O)C[C@@H](NC(=O)[C@@H](N)Cc2ccc(O)cc2)C(=O)N2CCC[C@H]2C(=O)N[C@@H](Cc2ccccc2)C(=O)N1)C(=O)N[C@@H](CCCNC(=N)N)C(=O)N1CCC[C@H]1C(=O)N[C@@H](CCCCN)C(N)=O | 8.04 | 6.90 | 6.82 | < 5.00 |
| CC[C@H](C)[C@H](NC(=O)[C@H](CCCN=C(N)N)NC(=O)[C@H](CCCN=C(N)N)NC(=O)[C@@H]1CNC(=O)C[C@@H](NC(=O)[C@@H](N)Cc2ccc(O)cc2)C(=O)NCC(=O)N[C@@H](Cc2ccccc2)C(=O)N1)C(=O)N[C@@H](CCCN=C(N)N)C(=O)N1CCC[C@H]1C(=O)N[C@@H](CCCCN)C(=O)N[C@@H](CC(C)C)C(=O)N[C@@H](CCCCN)C(N)=O (HELM PEPTIDE1{Y.[dD].G.F.[O=C([C@H](CN[*:3])N[*:1])[*:2]].R.R.I.R.P.K.L.K.[am]}$PEPTIDE1,PEPTIDE1,2:R3-5:R3$$$V2.0) | 9.80 | 8.93 | – | 8.48 |
| CC[C@H](C)[C@H](NC(=O)[C@H](CCCNC(=N)N)NC(=O)[C@H](CCCNC(=N)N)NC(=O)[C@@H]1CNC(=O)C[C@@H](NC(=O)[C@@H](N)Cc2ccc(O)cc2)C(=O)N[C@H](C)C(=O)N[C@@H](Cc2ccccc2)C(=O)N1)C(=O)N[C@@H](CCCNC(=N)N)C(=O)N1CCC[C@H]1C(=O)N[C@@H](CCCCN)C(N)=O | 9.68 | 8.41 | 9.27 | 6.86 |
| CC[C@H](C)[C@H](NC(=O)[C@H](CCCN=C(N)N)NC(=O)[C@H](CCCN=C(N)N)NC(=O)[C@H](CN)NC(=O)[C@H](Cc1ccccc1)NC(=O)[C@@H](Cc1c[nH]c2ccccc12)NC(=O)[C@@H](CC(=O)O)NC(=O)[C@@H](N)Cc1ccc(O)cc1)C(=O)N[C@@H](CCCN=C(N)N)C(=O)N1CCC[C@H]1C(=O)N[C@@H](CCCCN)C(N)=O | 8.90 | 8.34 | – | 6.09 |
| CC[C@H](C)[C@H](NC(=O)[C@H](CCCN=C(N)N)NC(=O)[C@H](CCCN=C(N)N)NC(=O)[C@@H]1CNC(=O)C[C@@H](NC(=O)[C@@H](N)Cc2ccc(O)cc2)C(=O)NCC(=O)N[C@@H](Cc2ccccc2)C(=O)N1)C(=O)N[C@@H](CCCN=C(N)N)C(=O)N1CCC[C@H]1C(=O)N[C@@H](CCCCN)C(N)=O | 9.34 | 9.28 | 9.41 | 8.29 |
| CC[C@H](C)[C@H](NC(=O)[C@H](CCCN=C(N)N)NC(=O)[C@H](CCCN=C(N)N)NC(=O)[C@H](CN)NC(=O)[C@H](Cc1ccccc1)NC(=O)CNC(=O)[C@@H](CC(=O)O)NC(=O)[C@@H](N)Cc1ccc(O)cc1)C(=O)N[C@@H](CCCN=C(N)N)C(=O)N1CCC[C@H]1C(=O)N[C@@H](CCCCN)C(N)=O | 8.80 | 9.66 | – | 7.94 |
| CC[C@H](C)[C@H](NC(=O)[C@H](CCCN=C(N)N)NC(=O)[C@H](CCCN=C(N)N)NC(=O)[C@H](CN)NC(=O)[C@H](Cc1ccccc1)NC(=O)CNC(=O)[C@@H](CC(=O)O)NC(=O)[C@@H](N)Cc1ccc(O)cc1)C(=O)N[C@@H](CCCN=C(N)N)C(=O)N1CCC[C@H]1C(=O)N[C@@H](CCCCN)C(=O)N[C@@H](CC(C)C)C(=O)N[C@@H](CCCCN)C(N)=O | 9.70 | 9.59 | – | 8.41 |
| CC[C@H](C)[C@H](NC(=O)[C@H](CCCNC(=N)N)NC(=O)[C@H](CCCNC(=N)N)NC(=O)[C@H](CC(C)C)NC(=O)[C@H](Cc1ccccc1)NC(=O)[C@@H](C)NC(=O)CNC(=O)[C@@H](N)Cc1ccc(O)cc1)C(=O)N[C@@H](CCCNC(=N)N)C(=O)N1CCC[C@H]1C(=O)N[C@@H](CCCCN)C(N)=O | 9.47 | 7.70 | – | – |
| CC[C@H](C)[C@H](NC(=O)[C@H](CCCN=C(N)N)NC(=O)[C@H](CCCN=C(N)N)NC(=O)[C@@H]1CNC(=O)C[C@@H](NC(=O)[C@@H](N)Cc2ccc(O)cc2)C(=O)N[C@H](Cc2c[nH]c3ccccc23)C(=O)N[C@@H](Cc2ccccc2)C(=O)N1)C(=O)N[C@@H](CCCN=C(N)N)C(=O)N1CCC[C@H]1C(=O)N[C@@H](CCCCN)C(N)=O | 8.65 | 8.14 | 7.92 | 6.02 |
| CC[C@H](C)[C@H](NC(=O)[C@H](CCCN=C(N)N)NC(=O)[C@H](CCCN=C(N)N)NC(=O)[C@H](CN)NC(=O)[C@H](Cc1ccccc1)NC(=O)[C@H](Cc1c[nH]c2ccccc12)NC(=O)[C@@H](CC(=O)O)NC(=O)[C@@H](N)Cc1ccc(O)cc1)C(=O)N[C@@H](CCCN=C(N)N)C(=O)N1CCC[C@H]1C(=O)N[C@@H](CCCCN)C(N)=O | 8.87 | 8.47 | – | 6.03 |
| CC[C@H](C)[C@H](NC(=O)[C@H](CCCN=C(N)N)NC(=O)[C@H](CCCN=C(N)N)NC(=O)[C@H](CN)NC(=O)[C@H](Cc1ccccc1)NC(=O)[C@@H](C)NC(=O)[C@@H](CC(=O)O)NC(=O)[C@@H](N)Cc1ccc(O)cc1)C(=O)N[C@@H](CCCN=C(N)N)C(=O)N1CCC[C@H]1C(=O)N[C@@H](CCCCN)C(N)=O | 8.21 | 8.38 | – | 6.02 |
| CC[C@H](C)[C@H](NC(=O)[C@H](CCCN=C(N)N)NC(=O)[C@H](CCCN=C(N)N)NC(=O)[C@H](CC(C)C)NC(=O)[C@H](Cc1ccccc1)NC(=O)CNC(=O)CNC(=O)[C@@H](N)Cc1ccc(O)cc1)C(=O)N[C@@H](CCCN=C(N)N)C(=O)N1CCC[C@H]1C(=O)N[C@@H](CCCCN)C(=O)N[C@@H](CC(C)C)C(=O)N[C@@H](CCCCN)C(N)=O | 9.41 | 8.73 | – | 8.22 |
| CC[C@H](C)[C@H](NC(=O)[C@H](CCCN=C(N)N)NC(=O)[C@H](CCCN=C(N)N)NC(=O)[C@@H]1CNC(=O)C[C@@H](NC(=O)[C@@H](N)Cc2ccc(O)cc2)C(=O)N[C@@H](C)C(=O)N[C@@H](Cc2ccccc2)C(=O)N1)C(=O)N[C@@H](CCCN=C(N)N)C(=O)N1CCC[C@H]1C(=O)N[C@@H](CCCCN)C(N)=O | 8.96 | 8.60 | 9.19 | 7.51 |
| CC[C@H](C)[C@H](NC(=O)[C@H](CCCN=C(N)N)NC(=O)[C@H](CCCN=C(N)N)NC(=O)[C@H](CN)NC(=O)[C@H](Cc1ccccc1)NC(=O)[C@H](C)NC(=O)[C@@H](CC(=O)O)NC(=O)[C@@H](N)Cc1ccc(O)cc1)C(=O)N[C@@H](CCCN=C(N)N)C(=O)N1CCC[C@H]1C(=O)N[C@@H](CCCCN)C(N)=O | 9.07 | 8.69 | – | 7.26 |
| CC[C@H](C)[C@H](NC(=O)[C@H](CCCN=C(N)N)NC(=O)[C@H](CCCN=C(N)N)NC(=O)[C@H](CC(C)C)NC(=O)[C@H](Cc1ccccc1)NC(=O)[C@H](Cc1c[nH]c2ccccc12)NC(=O)CNC(=O)[C@@H](N)Cc1ccc(O)cc1)C(=O)N[C@@H](CCCN=C(N)N)C(=O)N1CCC[C@H]1C(=O)N[C@@H](CCCCN)C(N)=O | 8.81 | 7.37 | – | 6.77 |
| CC[C@H](C)[C@H](NC(=O)[C@H](CCCNC(=N)N)NC(=O)[C@H](CCCNC(=N)N)NC(=O)[C@@H]1CNC(=O)C[C@@H](NC(=O)[C@@H](N)Cc2ccc(O)cc2)C(=O)N[C@@H](Cc2c[nH]c3ccccc23)C(=O)N[C@@H](Cc2ccccc2)C(=O)N1)C(=O)N[C@@H](CCCNC(=N)N)C(=O)N1CCC[C@H]1C(=O)N[C@@H](CCCCN)C(N)=O | 8.88 | 8.68 | 8.38 | 5.15 |
| CC[C@H](C)[C@H](NC(=O)[C@H](CCCNC(=N)N)NC(=O)[C@H](CCCNC(=N)N)NC(=O)[C@H](CC(C)C)NC(=O)[C@H](Cc1ccccc1)NC(=O)[C@@H](Cc1c[nH]c2ccccc12)NC(=O)CNC(=O)[C@@H](N)Cc1ccc(O)cc1)C(=O)N[C@@H](CCCNC(=N)N)C(=O)N1CCC[C@H]1C(=O)N[C@@H](CCCCN)C(N)=O | 8.27 | 7.34 | – | 5.97 |
